Reference: the EternaBench riboswitch data

What was measured:
MS2 coat protein [1] = assay: apparent Kd, MS2 coat protein; higher = weaker binding; RNA-MaP array; theophylline 2 mM where present
In short: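 Green signal was scaled to red-channel RNA signal and control-cluster median Fmax, and the apparent Kd was taken as the median of filtered per-cluster binding-curve fits. The binding series used SNAP-549-labelled MS2 coat protein from 0.7 or 1.5 nM, doubling to 3 µM, on designs transcribed by stalled E. coli RNA polymerase on Illumina sequencing-chip clusters. Each series ran without and then with constant ligand in 100 mM Tris-HCl pH 7.5, 80 mM KCl, 4 mM MgCl2, BSA, DTT, yeast tRNA and Tween-20.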

MS2 coat protein [2] = assay: apparent Kd, MS2 coat protein; higher = weaker binding; RNA-MaP array
In short: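 Sequenced DNA templates on an Illumina sequencing chip were transcribed into the designed RNAs. These were incubated at room temperature in Tris-HCl pH 7.5 buffer containing KCl, MgCl2, BSA, DTT, tRNA and Tween20 with fluorescently labeled MS2 coat protein at 1.5 nM to 3 μM, with or without input ligand. Apparent Kd is the median of binding-curve fits per cluster, and designs with fewer than 10 clusters measured were excluded.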

[3] = designed as: OFF switch for theophylline, no ligand
[4] = ligand present: theophylline, designed as: OFF switch for theophylline
[5] = designed as: ON switch for theophylline, no ligand
[6] = ligand present: theophylline, designed as: ON switch for theophylline
[7] = designed as: ON switch for flavin mononucleotide, no ligand
[8] = ligand present: flavin mononucleotide, designed as: ON switch for flavin mononucleotide

Sequence	apparent Kd (MS2 coat protein [1]; [3])	apparent Kd (MS2 coat protein [1]; [4])	apparent Kd (MS2 coat protein [1]; [5])	apparent Kd (MS2 coat protein [1]; [6])	other results
CGGUUUGUGAUGGAUACCAGCAGAGAGAAUGUUUAUCCUGACAUGAGGAUCACCCAUGUGUGCCCUUGGCAGCUGUUGUGGGCUG	60 nM	69 nM	–	–	–
UCGCUCGCAGAAAUGCGAGCGAGUUGCGAUACCAGCCCGGAAACGGGCCCUUGGCAGCGCACAUGAGGAUCACCCAUGUCAUGUU	17.4 nM	23.8 nM	–	–	–
UUUGAUAGAACAGAUACCAGCGUGUUAUAAAACAUGAGGAUCACCCAUGUAGUGAUCAAGCGCCCUUGGCAGCUGGUUUGUUAGG	–	–	135 nM	182 nM	–
UCGCAUUGCUCAGAUACCAGACAUGAGGAUCACCCAUGUACCAAGGUAACCGAAAGGCAUGUCCCUUGGCAGCUGAGCAAUGCGU	12.1 nM	225 nM	–	–	–
ACAAGUCCUCAUGAUACCAGCGAUGAGACAUAGUCUCAACAUGAGGAUCACCCAUGUAUUCGCCCUUGGCAGCAUACGGUUUUUG	–	–	301 nM	28.5 nM	–
AAUAAGCAGCUGCAAGGUGAUCCUGCAGAUACCAGCUAGGAAACUAGCCCUUGGCAGCUGCAACAUGAGGAUCACCCAUGUAAUA	34.8 nM	85.3 nM	–	–	–
UUUUUUAUCAUGGCGUAUCGGAAAACCGAUACCAGUACAGAAAUGUACCCUUGGCAGCGGCGUUUUACAUGAGGAUCACCCAUGU	14.5 nM	69.2 nM	–	–	–
AAGAAGUUUUGAUUUUUAUGAAGUAGUGAUACCAGUCAAGAAAGAGACCCUUGGCAGCGCAACAUGAGGAUCACCCAUGUAAGAA	25.4 nM	27.2 nM	–	–	–
AACAGGGCUCGCACGAAGCCCUAAGGUGAUACCAGCACAUGUAAGUGCCCUUGGCAGCACGGUACAUGAGGAUCACCCAUGUAGA	–	–	64.3 nM	255 nM	–
UAAAACAUGAGGAUCACCCAUGUAAUUGAUACCAGAGUGAUGAUCCUCCCUUGGCAGCAAAUAACGCAUUGAUUACAAUGCGAAA	–	–	42.7 nM	215 nM	–
GAACAUGAGGAUCACCCAUGUAAAACAGAUACCAGUGAUAUAAUACACCCUUGGCAGCUGUAGCUGAAUAAUAAUUCCCUCAAGC	–	–	15.5 nM	18.4 nM	–
AAGGGUGAGUCUCUAAUCCGUUUGACGGAUACCAGCGAGAGAUAUCGCCCUUGGCAGCCGACGACAUGAGGAUCACCCAUGUAAA	14.7 nM	17.2 nM	–	–	–
CUCCGAGGCUAUACUAUCCGCCUCUGUGAUACCAGAAUACCUAUAUUCCCUUGGCAGCAUCACAUGAGGAUCACCCAUGUGCCAU	–	–	–	15.1 nM	–
CAUGUUGUUGAAGAUACCAGAUUCUGAACGUUCACAUGAGGAUCACCCAUGUAAGUCCGAGUCCCUUGGCAGCUUAUACAGGUGG	–	–	53 nM	14.7 nM	–
ACCAUGUAAUCAGAUACCAGACAUCUUUUAAAUCAUAUUACAUGAGGAUCACCCAUGUUGGUCCCUUGGCAGCUGAAAUAUUUUU	–	–	205 nM	46.4 nM	–
AUAAUGGGUAUCGGAUUAUCAUGAUAUGAUACCAGAUACUUAGAUAUCCCUUGGCAGCAUGAGGACAUGAGGAUCACCCAUGUAU	35 nM	61.8 nM	–	–	–
GUAUGGAAACAUACUAUGGUAUCGUGAGAUACCAGUACAGAAAUGUACCCUUGGCAGCUCGCGCAUACAUGAGGAUCACCCAUGU	18.1 nM	25.7 nM	–	–	–
UUUGAAAUAACAGAUACCAGCGUGUUAUAAAACAUGAGGAUCACCCAUGUAGUGAUCAAGCGCCCUUGGCAGCUGGUAUUUUAGG	–	–	85.4 nM	196 nM	–
AGCGCUGUGCAUGAUACCAGCUACAUGAGGAUCACCCAUGUGCGUCAGAAAUGACUGUGUAGCCCUUGGCAGCAUAAAGCAUGUA	19 nM	58.8 nM	–	–	–
AUGGUAGGACAGCACAUAUAAGCUUGUGAUACCAGCUAGAAAACUAGCCCUUGGCAGCACAUUACAUGAGGAUCACCCAUGUCCC	51 nM	75.7 nM	–	–	–
UCGAUGGUAUCUGAUACCAGUAGCGUGCGUUACAUGAGGAUCACCCAUGUGCCUAUACUUUACCCUUGGCAGCAGUGGAUUCGAU	–	–	–	–	apparent Kd (MS2 coat protein [2]; [5]): 207 nM; apparent Kd (MS2 coat protein [2]; [6]): 58.5 nM
AGACAUGAGGAUCACCCAUGUGAAGUGGAUACCAGCCGCAGCGAUGGCCCUUGGCAGCCAGCUUUGUGUCGAUACAUCCGCACUU	–	–	–	–	apparent Kd (MS2 coat protein [2]; [3]): 15.9 nM; apparent Kd (MS2 coat protein [2]; [4]): 25.8 nM
GUCUCCUGAGAGAAGGCUCGCUCCGAGGAAUAGAGAGGAUAUCUACAUGAGGAUCACCCAUGUUGCCGAGGGAAAUGCACGGGU	–	–	–	–	apparent Kd (MS2 coat protein [2]; designed as: OFF switch for flavin mononucleotide, no ligand): 68.9 nM; apparent Kd (MS2 coat protein [2]; ligand present: flavin mononucleotide, designed as: OFF switch for flavin mononucleotide): 90.5 nM
GCGUUUGCCAAAGGAUAUCAACAUGUGUUGCUUGCAUUCCUAUACAUGAGGAUCACCCAUGUGGCUGAGAAGGUUGAACACUGG	–	–	–	–	apparent Kd (MS2 coat protein [2]; [7]): 18.2 nM; apparent Kd (MS2 coat protein [2]; [8]): 14.1 nM
AAUCGCAAUUGAGGAUAUUGAACUGAAUUGGCCACAUGAGGAUCACCCAUGUGACCUGUCUCCGUCAAGAAGGCAAUGUGGUGG	–	–	–	–	apparent Kd (MS2 coat protein [2]; [7]): 5.61 nM; apparent Kd (MS2 coat protein [2]; [8]): 4.81 nM
AAAGGAUUCAAGAAGGUACCCUAACAUGAGGAUCACCCAUGUCUCGGUGGCAUCAAGGUACCUGGUAAGGAUAUUGCAACCACU	–	–	–	–	apparent Kd (MS2 coat protein [2]; [7]): 39.4 nM; apparent Kd (MS2 coat protein [2]; [8]): 33.2 nM
